In publication PMC11303814 (Nature Communications, 2024):
Where a chain is given by its changes, count along the chain named. Entries after “also recorded” stand apart in the source; their conditions may differ.

Legend:
Type in all cases: cell-based
rP2X7-R125A/Q143A/I214A [1] = target: T1, rP2X7-R125A/Q143A/I214A (Rattus norvegicus, UniProt Q64663, I214A/Q143A/R125A); assay: TEVC deactivation time; conditions: after 100 μM ATP or 100 μM BzATP
T1 sequence (Q64663 1-595 R125A/Q143A/I214A): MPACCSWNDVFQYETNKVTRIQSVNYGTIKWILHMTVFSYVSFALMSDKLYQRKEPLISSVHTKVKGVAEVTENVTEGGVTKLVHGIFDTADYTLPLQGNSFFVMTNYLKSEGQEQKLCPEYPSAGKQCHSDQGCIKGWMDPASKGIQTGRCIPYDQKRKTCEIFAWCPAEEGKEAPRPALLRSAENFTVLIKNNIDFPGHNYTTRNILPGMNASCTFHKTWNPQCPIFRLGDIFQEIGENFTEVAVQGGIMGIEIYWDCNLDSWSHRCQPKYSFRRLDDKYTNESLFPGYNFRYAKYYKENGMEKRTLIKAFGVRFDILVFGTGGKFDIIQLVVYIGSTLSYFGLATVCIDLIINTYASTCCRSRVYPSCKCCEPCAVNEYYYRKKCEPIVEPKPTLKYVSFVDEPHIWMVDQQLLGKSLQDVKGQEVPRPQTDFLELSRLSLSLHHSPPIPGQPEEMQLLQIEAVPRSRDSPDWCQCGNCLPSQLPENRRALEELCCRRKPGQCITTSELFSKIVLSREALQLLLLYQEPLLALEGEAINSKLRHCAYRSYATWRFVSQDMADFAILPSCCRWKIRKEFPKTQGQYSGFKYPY
Procedure, shortened: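 Triple-mutant rP2X7 was expressed ~20 h in Xenopus oocytes (50 nL of 10 ng/µL mRNA) and recorded by TEVC in pH 7.4 HEPES buffer containing flufenamic acid. Deactivation followed 100 µM ATP or 100 µM BzATP. τ is the time to 63% return to baseline after washout, from a one- or two-phase decay fit. Triplicate over first to third applications per oocyte; mean ± SD.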

rP2X7-R125A/Q143A/I214A [2] = target: T1, rP2X7-R125A/Q143A/I214A; assay: TEVC dose response; conditions: read-out: EC50 (apparent affinity), mean ± SD, triplicate
wild-type rP2X7 = target: T2, wild-type rP2X7 (Rattus norvegicus, UniProt Q64663); assay: TEVC efficacy experiments, wild-type rP2X7 in oocytes; conditions: WT rP2X7, identical concentrations of ATP and BzATP
T2 sequence (Q64663 1-595): T1 sequence (Q64663 1-595 R125A/Q143A/I214A) with A125R, A143Q, A214I
Procedure, shortened: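 Oocytes expressing rP2X7 (~20 h after mRNA injection), TEVC in pH 7.4 HEPES/flufenamic acid buffer. Each oocyte first received 100 µM ATP as the normalization reference, then sequentially 50 µM ATP, 50 µM BzATP, 100 µM ATP and 100 µM BzATP, with buffer washout to baseline between applications. Normalized currents are from triplicates per concentration per construct; mean ± SD.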

rP2X7-Q143A = target: T3, rP2X7-Q143A (Rattus norvegicus, UniProt Q64663, Q143A); assay: TEVC deactivation time; conditions: after 100 μM ATP or 10 μM BzATP
T3 sequence (Q64663 1-595 Q143A): T1 sequence (Q64663 1-595 R125A/Q143A/I214A) with A125R, A214I
Procedure, shortened: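 Xenopus oocytes injected with 50 nL of 10 ng/µL mutant rP2X7 mRNA, expressed ~20 h, clamped in pH 7.4 HEPES buffer with 0.1 mM flufenamic acid and EDTA. Currents were evoked by 100 µM ATP or 10 µM BzATP. τ is the time for current to return to 63% of baseline after agonist removal, from a one- or two-phase decay fit. Done in triplicate over first to third applications per oocyte; mean ± SD.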

Molecule | deactivation lifetime τ (rP2X7-R125A/Q143A/I214A [1]) | EC50 (rP2X7-R125A/Q143A/I214A [2]) | efficacy (agonist character, current amplitude) (wild-type rP2X7) | deactivation lifetime τ (rP2X7-Q143A)
BzATP | 3.7 ± 0.7 s | 198 ± 60 µM | full agonist; also recorded: greater inward current than ATP | 7.1 ± 0.6 s
Nc1ncnc2c1ncn2[C@@H]1O[C@H](COP(=O)(O)OP(=O)(O)OP(=O)(O)O)[C@@H](O)[C@H]1O [ATP] | 2.4 ± 0.8 s | 203 ± 12 µM | partial agonist | 1.2 ± 0.1 s
